# Screening data as filed in PubChem BioAssay.
# Rows were chosen to be rich in hits. Some 1.8% of all compounds tested hit in one or more screens of this group.
# Autophagy mod = autophagy modulators in MEF cells, primary screen, imaging, high-content, MEF GFP-LC3; MEF GFP-LC3 puncta imaging; test concentration mostly 10 µM; calls only at 10 µM (by protocol); 190,000 tested, 0.98% active; AID 463193, 2010;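 active = percentage of spot-positive cells more than 3 SD above its plate mean, without a fluorescence outlier flag or 80% toxicity; inconclusive = no clear call, values can overlap the other calls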
# Insulin prom up = insulin promoter activators in MIN6 cells, imaging, high-content screening, mouse beta cells; z-score at 5 µM; MIN6 insulin promoter-GFP reporter; stronger effect = higher value; 190,000 tested, 0.3% active;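 active = z-score above 3 at 5 µM with at least 500 cells counted in the well; inconclusive = wells under 500 cells, flagged as cytotoxic or low count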
# TNAP inh hiacc = human TNAP enzyme inhibitors, primary screen, biochemical, luminescent, high phosphate acceptor level, uHTS. purified TNAP, CDP-star luminescence, 1 M DEA. inhibition, % at 20 µM. 200,000 tested, 0.03% active;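 active = over 50% inhibition of tissue-nonspecific alkaline phosphatase at 20 µM in the single-dose screen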
# TNAP inh no acc = human TNAP enzyme inhibitors, primary screen, biochemical, luminescent, no phosphate acceptor, uHTS. purified TNAP, CDP-star luminescence, 30 min. inhibition, % at 20 µM. 200,000 tested, 0.26% active. AID 1012, 2008;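 active = tissue-nonspecific alkaline phosphatase inhibition above about 50% at 20 µM in the single-dose screen, limit read from the data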
# TNAP act hiacc = TNAP activators at high phosphate acceptor level, primary screen, biochemical, luminescence, uHTS. Alkaline phosphatase, tissue-nonspecific isozyme (Homo sapiens), P05186. purified TNAP, CDP-star luminescence, 1 M DEA, 30 min; stronger effect = higher value; 0 = EDTA background, 1 = DMSO-only activity. activation factor at 20 µM. 200,000 tested, under 10 active. AID 1136, 2008;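 active = activation factor at least 2 at 20 µM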
#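 Assay system: human TNAP; Input: enzyme diluted 1/800 final; Reagent: CDP-star luminogenic substrate at 100 µM final; Timing: 30 min, room temperature; Signal: luminescence; Evaluation: TNAP activation factor scaled between EDTA and DMSO control wells.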
# NCF1 inh = p47phox/p22phox peptide binding inhibitors, primary screen, biochemical, uHTS, NADPH oxidase regulatory subunit; fluorescence polarization, 2 h; inhibition, % at 24.7 µM; AID 1274, 2008; Neutrophil cytosol factor 1 (Homo sapiens), P14598; 220,000 tested, 0.53% active;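 active = inhibition above about 30%, limit read from the data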
# Target sequence (P14598 whole entry, looked up): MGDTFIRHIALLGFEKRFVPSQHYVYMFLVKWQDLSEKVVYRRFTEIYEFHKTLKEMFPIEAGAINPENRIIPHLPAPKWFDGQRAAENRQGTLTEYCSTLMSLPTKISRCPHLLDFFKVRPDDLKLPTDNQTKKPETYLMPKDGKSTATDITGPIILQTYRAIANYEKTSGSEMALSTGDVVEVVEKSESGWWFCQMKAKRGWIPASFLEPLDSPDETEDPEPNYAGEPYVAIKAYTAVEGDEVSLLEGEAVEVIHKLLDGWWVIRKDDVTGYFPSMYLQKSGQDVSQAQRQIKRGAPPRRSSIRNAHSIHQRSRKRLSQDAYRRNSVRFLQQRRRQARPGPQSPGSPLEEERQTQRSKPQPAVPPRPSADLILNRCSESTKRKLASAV
# Hits are given with their value; i = inactive; ? = inconclusive; nt = no result given; + = active, no number.
SMILES,Autophagy mod,Insulin prom up,TNAP inh hiacc,TNAP inh no acc,TNAP act hiacc,NCF1 inh
Cc1[nH]nc2c1C(C1CC=CCC1)C(C#N)=C(N)O2 (stereo unspecified),i,i,i,72,i,i
O=C(C1=NN(c2ccccc2)C2C(=O)N(c3ccc(Cl)cc3)C(=O)C12)c1ccccc1 (stereo unspecified),i,i,i,i,i,i
CCc1ccc2c(c1)C1(NN=C(c3cccc4ccccc34)S1)C(=O)N2 (stereo unspecified),+,nt,i,i,i,i
Cc1ccc(N2C(=O)SC(Cc3ccccc3)C2=O)cc1 (stereo unspecified),nt,i,nt,nt,nt,i
CN(CCOc1ccc(-c2ccn(S(=O)(=O)c3cccc4ccccc34)n2)cc1)c1ccccn1,i,i,i,i,i,i
CC(C)(C)C(=O)Nc1ccc(Sc2ccc([N+](=O)[O-])cc2)cc1,i,i,i,i,i,i
CCOc1ccc(-c2cc(N3C(=O)Nc4ccccc4N3O)n[nH]2)cc1,i,i,i,52.1,i,i
Cc1cccc(N/C=C/c2onc(C)c2[N+](=O)[O-])c1,+,i,i,i,i,i
CCOC(=O)c1c(C)n(C)c2ccc(OCC(O)CN3CCN(C)CC3)cc12 (stereo unspecified),i,i,i,i,i,i
COc1ccc(Nc2nc(N3CCCC3)nc3ccccc23)c(OC)c1,+,i,i,i,i,i
CC1(C)CC(N=C2C([N+](=O)[O-])=CC=C3C2=NC2(CCCCC2)N3O)CC(C)(C)N1,nt,i,nt,nt,nt,i
Cc1cc(NC(=O)COc2ccccc2)n(-c2ccccc2)n1,i,i,i,i,i,i
CCN(CC)c1ccc(/C=N/NC(=O)c2ccoc2C)c(O)c1,nt,i,nt,nt,nt,i
OCCC1CN(Cc2nc3ccc(F)cc3[nH]2)CCN1C1CCCC1 (stereo unspecified),nt,i,nt,nt,nt,i
Cc1ccc(C(=O)Nc2ccccc2C(=O)N2CCOCC2)cc1[N+](=O)[O-],i,i,i,i,i,i
O=C(CSc1nc2c(sc3ccccc32)c(=O)n1CCc1ccccc1)NCc1ccco1,+,i,i,i,i,i
CCOC(=O)CSc1nc(=O)n2cccc(C)c2n1,+,i,i,i,i,i
COC(=O)/N=C/c1c(NCc2ccccc2)nc2c(C)cccn2c1=O,i,i,i,i,i,i
COc1ccc2nc(/C(C#N)=C\c3ccc(Oc4ccc([N+](=O)[O-])cn4)cc3)[nH]c2c1,+,i,i,i,i,i
CN(Cc1cn(-c2ccccc2)nc1-c1ccc2c(c1)OCO2)Cc1nccn1C,+,i,i,i,i,i
O=C(CSc1nc(-c2ccccc2)nn1C(=O)c1ccccc1)Nc1cccc([N+](=O)[O-])c1,i,nt,i,54,i,i
COc1ccc2c(c1)N(C)/C(=C1/SC(=NCc3ccccc3)N(c3ccccc3)C1=O)S2,+,i,i,i,i,i
Cc1cccc(Oc2coc3cc(OC(=O)c4cncc(Br)c4)ccc3c2=O)c1,i,i,i,i,i,87
CCCCCCCCNc1nc(Cl)nc(NCCN2CCOCC2)n1,+,i,i,i,i,i
Cc1ccc2cc(C(c3nnnn3CC3CCCO3)N3CCCC4(CCCCC4)C3)c(=O)[nH]c2c1 (stereo unspecified),i,nt,nt,nt,nt,nt
SMILES,Autophagy mod,Insulin prom up,TNAP inh hiacc,TNAP inh no acc,TNAP act hiacc,NCF1 inh
CCCCCn1c(N)c(-c2nc3ccccc3o2)c2c([N+](=O)[O-])nn(C)c(=O)c21,i,i,i,i,i,38
CC(=O)Nc1ccc(NS(=O)(=O)c2cc([N+](=O)[O-])ccc2C)cc1,i,i,i,i,i,i
COc1ccc(CCC(=O)Nc2ccc(-c3noc(-c4ccc(OC)c(OC)c4)n3)cc2)cc1,+,i,i,i,i,i
CCCCc1nc(SCC(=O)Nc2ccc(S(N)(=O)=O)cc2)n[nH]1,i,i,i,60,i,i
CCN(CC)c1ccc(/C=N/N=C(N)N)c(O)c1,+,i,i,i,i,i
O=C(CCNS(=O)(=O)c1cccs1)N1CCCCCC1,+,i,i,i,i,i
Cc1cccc(NS(=O)(=O)c2cc(NC(=O)CC(=O)c3ccc([N+](=O)[O-])cc3)ccc2C)c1,i,i,i,i,i,35
CC(=O)Nc1sc(N/N=C\c2ccc(O)cc2)nc1-c1cccs1,nt,i,nt,nt,nt,i
CC(=O)N1c2ccccc2N(Cc2ccc(C)cc2C)C(=O)C1(C)C,+,i,i,i,i,i
CCOC(=O)C1=NN(c2ccc(Cl)cc2)C(=O)C1,nt,i,nt,nt,nt,i
Cc1ccsc1/C=N/NC(=O)c1ccncc1,i,i,i,i,i,i
COCCCNC(=O)c1ccc2c3c(onc13)-c1ccccc1C2=O,nt,nt,nt,nt,nt,i
COc1ccc(OS(=O)(=O)c2c(C)noc2C)cc1,nt,i,nt,nt,nt,i
N#CCCn1cc(/C=N/NC(N)=S)c(-c2ccc(Br)cc2)n1,i,i,i,i,i,i
O=C(Nc1ccccc1)Nc1ncc([N+](=O)[O-])s1,+,i,i,i,i,i
O=c1c2ccc([N+](=O)[O-])cc2ncn1Cc1ccccc1C(F)(F)F,i,i,i,i,i,i
CCOc1ccccc1CNC(=O)CCCc1cn(C)c2ccccc12,+,i,i,i,i,i
Cc1[nH][nH]c(=O)c1C(c1cc([N+](=O)[O-])ccc1O)c1c(C)[nH][nH]c1=O,i,i,77,79,i,i
Cc1ccc(C(=O)Nc2ccc(C(=O)O)cc2)cc1S(=O)(=O)Nc1cccc([N+](=O)[O-])c1,i,i,i,i,i,i
COc1cc(C(=O)N/N=C/c2sccc2C)cc(OC)c1OC,+,i,i,i,i,i
Cc1ccc2nc(/C(C#N)=C\c3ccc(Oc4ccc([N+](=O)[O-])cn4)cc3)[nH]c2c1,i,i,i,i,i,i
Cc1cc(O)ccc1N/C=C/c1onc(C)c1[N+](=O)[O-],i,i,i,i,i,i
Cc1ccc(-c2ccc(/C=N\NC(=O)c3cc4c(ccc5ccccc54)o3)o2)cc1[N+](=O)[O-],i,i,i,i,i,39
COC(=O)C1=C(C)N(C)C(=S)NC1c1c(OC)ccc2ccccc12 (stereo unspecified),+,i,i,i,i,i
Cc1ccc2nc(SCC(=O)Nc3cccc(S(=O)(=O)N(C)C)c3)[nH]c2c1,i,i,i,i,i,i
